High-throughput results: PubChem BioAssay, several laboratories
Only some compounds are listed: those with a hit (about 2.7% of all), similar ones and a draw of the others.
MC4R ag barr: activates human MC4R beta-arrestin recruitment; P32245; U2OS MC4R beta-arrestin complementation, luminescence; percent of melanotan II response, DMSO zero; activation, % at 8.9 µM; 0.98% of 360,000 active; AID 540308;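 active = activation above a per-plate cutoff, the mean activation of sample wells on that plate plus 3 SD, cut at about 8% in these data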
NR2E3 ag-1: human photoreceptor-specific nuclear receptor agonism; 0.35% of 360,000 active; inhibition of corepressor binding, % at 3.98 µM; CHO-S Gal4-NCOR/VP16-NR2E3 two-hybrid, luciferase; AID 602229;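 active = inhibition above the mean of all tested compounds plus 3 SD, cut at about 70% in these data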;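 also: higher means lower luciferase signal from less NR2E3 corepressor binding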
MC4R antag cAMP: human MC4R antagonism in cAMP assay; P32245; MC4R-expressing cells, MTII-stimulated cAMP, LANCE TR-FRET; inhibition, % at 6.5 µM; 0.48% of 360,000 active; AID 540295;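 active = inhibition above its plate's cutoff, the mean of tested wells on that plate plus 3 SD, cut at about 29% in these data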
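Material – human MC4R-expressing U2OS cells · Repeats – no replicates · Detection – TR-FRET with Eu-cAMP and labeled anti-cAMP, 671 nm · Times – compound 30 min, challenge 1 h, detection 1 h · Compound – single nominal compound dose of 6.5 µM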
Rev-erbA mod: modulates human Rev-erb alpha binding to DNA. Rev-erbα–FITC-DNA binding, fluorescence polarization, 90 min. activity, % at 10 µM. AID 1259318. P20393. 0.79% of 370,000 active;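 active = activity above about 14%, limit read from the data; passing the limit was not always enough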
Target sequence (P20393 whole entry, looked up): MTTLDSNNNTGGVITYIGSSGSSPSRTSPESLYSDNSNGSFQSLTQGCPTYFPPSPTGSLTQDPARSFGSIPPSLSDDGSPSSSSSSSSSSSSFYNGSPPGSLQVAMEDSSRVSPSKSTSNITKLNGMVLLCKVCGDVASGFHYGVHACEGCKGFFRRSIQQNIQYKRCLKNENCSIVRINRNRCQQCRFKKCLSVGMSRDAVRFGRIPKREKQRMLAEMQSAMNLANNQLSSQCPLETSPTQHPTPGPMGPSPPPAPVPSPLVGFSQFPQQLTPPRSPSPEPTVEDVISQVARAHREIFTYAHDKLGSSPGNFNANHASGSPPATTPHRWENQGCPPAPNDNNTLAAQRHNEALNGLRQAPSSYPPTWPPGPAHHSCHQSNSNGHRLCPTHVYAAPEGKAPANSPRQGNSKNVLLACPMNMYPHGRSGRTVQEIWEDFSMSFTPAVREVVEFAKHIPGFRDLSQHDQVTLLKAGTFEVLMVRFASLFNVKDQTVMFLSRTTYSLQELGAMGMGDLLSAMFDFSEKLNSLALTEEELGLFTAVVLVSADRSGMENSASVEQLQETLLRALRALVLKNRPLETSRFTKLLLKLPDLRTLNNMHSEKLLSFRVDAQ
NR2E3 ag-2: agonists of human nuclear receptor NR2E3. AID 2300. inhibition of corepressor binding, % at 4.78 µM. GST-NR2E3/biotin-RetCOR TR-FRET, 1536-well. 0.12% of 320,000 active;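 active = percent inhibition above the cutoff of mean plus 3 SD of all tested compounds, set per screening campaign, cut at about 20% in these data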
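Format: 1536-well format; test system: GST-NR2E3 and biotin-RetCOR proteins; read-out basis: percent inhibition of TR-FRET ratio; timing: 5 h incubation at 4 °C; detection: time-resolved FRET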
PG9 binder: PG9 antibody binding by small molecule | TR-FRET gp120-PG9 antibody binding | 0.43% of 360,000 active | AID 624416 | inhibition, % at 6.7 µM; in the data active = inhibition above about 8.5%
NR2E3 ag confirm: NR2E3 (human) agonism, confirmation | shares compounds with NR2E3 ag-2 | activation (reported as inhibition), % at 3.98 µM | cell-free NR2E3 corepressor release, TR-FRET, 5 h | 39% of 360 active; in the data active = activation above about 20%
PPARg-NCOR2 ag: PPARg-NCOR2 interaction agonism, NR2E3 counter-screen. inhibition, % at 3.98 µM. 45% of 360 active. TR-FRET PPARg-NCOR2 coregulator interaction, biochemical. AID 504787. shares compounds with NR2E3 ag-2; in the data active = inhibition above about 20%
PG9 bind confirm: PG9 antibody binding, confirmed; 90% of 1,500 active; TR-FRET PG9 antibody binding, biochemical; inhibition, % at 6.7 µM; shares compounds with PG9 binder; AID 651571; in the data active = inhibition above about 9%
PGV04 counter: PGV04 control antibody binding, counter-screen | shares compounds with PG9 binder | TR-FRET PGV04 antibody-gp120 binding, biochemical | inhibition, % at 6.7 µM | 95% of 1,500 active; in the data active = inhibition above about 9.5%
PG9 bind DR: PG9 antibody binding, dose response; shares compounds with PG9 binder; IC50, µM; 95 tested, under 10 active; TR-FRET PG9 antibody-gp120 binding inhibition; in the data active = IC50 below about 10 µM
PGV04 DR counter: PGV04 binding, dose response counter-screen | shares compounds with PG9 binder | TR-FRET binding to control antibody PGV04 | IC50, µM | 20% of 95 active | AID 651937
PG126 DR counter: PG126 binding, dose response counter-screen; shares compounds with PG9 binder; TR-FRET binding to antibody PG126, counterscreen; IC50, µM; 20% of 95 active
Each line names hits and unclear results; the compound was inactive in the other large screens (follow-up assays come after a bar, where shown). Rule as the data show it, unless noted: active = IC50 below about 9 µM; inactive = the rest.

O=C(COC(=O)CCC1CCCCC1)Nc1ccc(OC(F)F)cc1	none
N#CC(C#N)=C1NC(N)=C(C#N)C(c2ccccc2)=C1C#N	NR2E3 ag-2 48, PG9 binder 22 | NR2E3 ag confirm 45 | PPARg-NCOR2 ag 40 | PG9 bind confirm 21 | PGV04 counter 26
O=C(C1=C(O)C(=O)N(CCN2CCOCC2)C1c1cccc(F)c1)c1cc2ccccc2o1 (centres undefined)	NR2E3 ag-2 33, PG9 binder 24 | NR2E3 ag confirm 20 | PPARg-NCOR2 ag 25 | PG9 bind confirm 34 | PGV04 counter 45
COc1cccc(-n2c(SCC(=O)N3CCc4ccccc43)nnc2-c2c[nH]c3ccccc23)c1	none
CCc1nonc1NC(=O)c1oc2ccccc2c1C	none
COc1ccccc1/C=C/C(=O)NCC(=O)N/N=C/c1ccc(C)o1	none
Cc1ccc(Cc2nc(-c3ccncc3)no2)cc1	none
N/C(=N\OC(=O)COc1ccc2ccccc2c1Br)c1cccnc1	NR2E3 ag-2 21, PG9 binder 10 (no result: MC4R ag barr, NR2E3 ag-1, MC4R antag cAMP) | NR2E3 ag confirm inactive | PPARg-NCOR2 ag inactive | PG9 bind confirm 14 | PGV04 counter 19
N#Cc1ccc(Cl)cc1NC(=O)COC(=O)c1ccc2c(c1)OCCO2	NR2E3 ag-2 36, PG9 binder 50 | NR2E3 ag confirm 39 | PPARg-NCOR2 ag 41 | PG9 bind confirm 40 | PGV04 counter 69
CCN(C(=O)CSc1cc(-c2ccccc2)c2ccc(OC)cc2n1)C1CCS(=O)(=O)C1 (centres undefined)	none
NC(=O)c1oc2ccccc2c1NC(=O)c1ccco1	none
COc1cccc(C2C(C(=O)c3cc4ccccc4o3)=C(O)C(=O)N2c2cc(C)on2)c1OC (centres undefined)	NR2E3 ag-2 24, PG9 binder 19 | NR2E3 ag confirm 25 | PPARg-NCOR2 ag inactive | PG9 bind confirm 27 | PGV04 counter 43
CCCCOCCCNC(=O)C[C@@H]1C[C@@]2(C(=O)OC)CCCCC=C2N(Cc2ccc(Cl)cc2Cl)C1=O	none (no result: MC4R ag barr, MC4R antag cAMP, NR2E3 ag-2)
CC(=O)N1N=C(c2cccc(NS(C)(=O)=O)c2)CC1c1ccc2c(c1)OCO2 (centres undefined)	none
Cc1ccc(C2C(C(=O)c3cc4ccccc4o3)=C(O)C(=O)N2CCN2CCOCC2)cc1 (centres undefined)	NR2E3 ag-2 20, PG9 binder 10 | NR2E3 ag confirm 25 | PPARg-NCOR2 ag 25 | PG9 bind confirm 27 | PGV04 counter 35
COC(=O)c1sc(NC(=S)NNC(=O)c2c(Br)c(C)nn2C)c(C(=O)OC)c1C	NR2E3 ag-2 62, PG9 binder 19 | NR2E3 ag confirm inactive | PPARg-NCOR2 ag inactive | PG9 bind confirm inactive | PGV04 counter 10.0
Cc1cc(N2C(=O)C(O)=C(C(=O)c3cc4ccccc4o3)C2c2cccc(Br)c2)no1 (centres undefined)	NR2E3 ag-2 38, PG9 binder 38 | NR2E3 ag confirm 48 | PPARg-NCOR2 ag 46 | PG9 bind confirm 43 | PGV04 counter 56
Cc1ccc(-c2c3c([nH]c(=S)c2C#N)CCCC3)o1	NR2E3 ag-2 49, PG9 binder 16 | NR2E3 ag confirm 82 | PPARg-NCOR2 ag 75 | PG9 bind confirm 8.7 | PGV04 counter inactive | PG9 bind DR inactive | PGV04 DR counter inactive | PG126 DR counter inactive
O=C(O)COc1ccccc1/C=C1\SC(=O)N(Cc2ccc(F)cc2)C1=O	none
CCCOc1cccc(C2C(C(=O)c3cc4ccccc4o3)=C(O)C(=O)N2c2cc(C)on2)c1 (centres undefined)	NR2E3 ag-2 24, PG9 binder 18 | NR2E3 ag confirm 34 | PPARg-NCOR2 ag 36 | PG9 bind confirm 24 | PGV04 counter 38
COc1ccc(S(=O)(=O)Nc2nc3ccccc3s2)cc1	none
FC(F)(F)c1cc(-c2ccco2)nc(-n2nc(C(F)(F)F)cc2C2CC2)n1	none
S=c1[nH]c2ccccc2n2cccc12	NR2E3 ag-2 29, PG9 binder 23 | NR2E3 ag confirm inactive | PPARg-NCOR2 ag inactive | PG9 bind confirm 17 | PGV04 counter 15 | PG9 bind DR inactive | PGV04 DR counter inactive | PG126 DR counter inactive
Cc1ccc(CNC(=O)c2cc3c(s2)CN(Cc2ccccc2)C3)cc1	NR2E3 ag-2 21, PG9 binder 18 | NR2E3 ag confirm inactive | PPARg-NCOR2 ag inactive | PG9 bind confirm 20 | PGV04 counter 21
O=C1NC2c3ccccc3C(=O)N2c2c1cnn2-c1ccccc1 (centres undefined)	none
CC(=O)NC(CSc1cc(C)nc2ccc(Br)cc12)C(=O)O (centres undefined)	NR2E3 ag-2 25, PG9 binder 21 | NR2E3 ag confirm inactive | PPARg-NCOR2 ag 67 | PG9 bind confirm 34 | PGV04 counter 50
O=C(C1=C(O)C(=O)N(CCCn2ccnc2)C1c1cccc(Br)c1)c1ccco1 (centres undefined)	NR2E3 ag-2 34, PG9 binder 14 | NR2E3 ag confirm inactive | PPARg-NCOR2 ag inactive | PG9 bind confirm 15 | PGV04 counter 15
COc1cccc2cc(C(=O)C3=C(O)C(=O)N(CCN4CCOCC4)C3c3cccc(Cl)c3)oc12 (centres undefined)	NR2E3 ag-2 28, PG9 binder 18 | NR2E3 ag confirm inactive | PPARg-NCOR2 ag inactive | PG9 bind confirm 27 | PGV04 counter 38
